Assay results gathered from unrelated publications.
Protocols differ between the studies behind these lines.
Target: Serine/threonine-protein kinase 38-like (STK38L, Homo sapiens, UniProt Q9Y2H1)

Structure (SMILES) | read-out | action | method | cell line | concentration | measurement | result
CCN1CCN(Cc2ccc(NC(=O)c3ccc(C)c(Oc4ccnc5[nH]ccc45)c3)cc2C(F)(F)F)CC1 | target engagement in cells | inhibitor | chemoproteomics | Huh-7 | 1 µM | inhibition | -11.8%
Cc1sc(C(=O)NC2COC2)cc1-n1cc(NC(=O)Nc2c(F)cccc2Cl)cn1 | enzyme activity | inhibitor |  |  | 10 µM | remaining activity | 95.1%
COc1cc(Cl)c(C(=O)N[C@@H](CN[C@H]2CC[C@@H](N)CC2)Cc2ccc(C#N)cc2)cc1-c1ccc(CN[C@H](C)c2ccc(C)cc2)o1 | enzyme activity | inhibitor |  |  | 1 µM | remaining activity | 91%
O=C(O)[C@@H]1[C@@H](Cn2nnc3ccccc3c2=O)CC[C@H]1C(=O)c1ccc(OCCC2CCOCC2)cc1 | binding |  | competition with immobilised ligand |  | 1 µM | remaining binding | 100%
CN1CCC2(CC1)NC(=O)c1c(c3ccc(Cl)c(Cl)c3n1C)C2C#N (racemic) | thermal stability |  | DSF |  | 10 µM | ΔTm | 0 °C
C[C@@H]1CN(c2cc(-c3nn(C)c4ccc(OC5(C)CC5)cc34)ncn2)C[C@H](C)O1 | cell-free assay |  | competition with immobilised ligand |  | 1 µM | remaining binding | 72%
COc1cc(-c2cc(-c3ccc(N4CCNCC4)cc3)cnc2C)cc(OC)c1OC | enzyme activity | inhibitor |  |  | 0.1 µM | inhibition | 0%
CN1CC(Oc2cnc(C#N)cc2-c2ccn3nc(NC(=O)C4CC4)cc3c2)C1 | enzyme activity | inhibitor |  |  | 1 µM | inhibition | 27%
Cn1c2c(c3ccc(Cl)c(Cl)c31)C(C#N)C1(CCOCC1)NC2=O (centres unmarked) | thermal stability |  | DSF |  | 10 µM | ΔTm | -0.2 °C
CNc1cc(Oc2cc(C(=O)Nc3cc(N4CCN(C)CC4)cc(C(F)(F)F)c3)ccc2C)ncn1 | target engagement in cells | inhibitor | chemoproteomics | Huh-7 | 1 µM | inhibition | -35.6%
CN(C)c1ncnc(-c2ccc3nc(Nc4cc(CN5CCN(C(=O)CC(F)(F)F)CC5)ccn4)[nH]c3c2)c1Cl | cell-free assay |  | competition with immobilised ligand |  | 1 µM | remaining binding | 74%
CCC1(CC)NC(=O)c2c(c3ccc(Cl)c(Cl)c3n2C)C1C#N (centres unmarked) | thermal stability |  | DSF |  | 10 µM | ΔTm | 0 °C
COCCOc1nc(-c2ccc(Cl)nc2)nc2c1CN(C(=O)c1ncn3ccccc13)CC2 | cell-free assay |  | competition with immobilised ligand |  | 0.1 µM | remaining binding | 100%
Cn1c2c(c3ccc(Cl)c(Cl)c31)C(C#N)C(C)(C)NC2=O (centres unmarked) | thermal stability |  | DSF |  | 10 µM | ΔTm | -0.1 °C
CS(=O)(=O)c1cc(C2(NC(=O)c3cncc4c3cnn4-c3ccc(F)cc3)CC2)ccn1 | cell-free assay |  | competition with immobilised ligand |  | 1 µM | remaining binding | 34%
Cn1c2c(c3ccc(Cl)c(Cl)c31)C(C#N)C1(CCNCC1)NC2=O (racemic) | thermal stability |  | DSF |  | 10 µM | ΔTm | -0.2 °C
Cc1nc(N2CC[C@@H](O)C2)ncc1-c1cc(C(F)(F)F)cc2[nH]ncc12 | binding |  | competition with immobilised ligand |  | 1 µM | remaining binding | 87%
Cn1c2c(c3ccccc31)C(C#N)C(C)(C)NC2=O (centres unmarked) | thermal stability |  | DSF |  | 10 µM | ΔTm | 0 °C
CC/C(=N\NC(=O)NCc1cccc(O)c1)c1ccc(O)c(C)c1O | enzyme activity | inhibitor |  |  | 0.1 µM | inhibition | 19.5%
Cc1ccc(C(=O)Nc2ccc(CN3CCN(C)CC3)c(C(F)(F)F)c2)cc1C#Cc1cnc2cccnn12 | enzyme activity |  |  |  | 23.5 nM | remaining activity | 99%
